Source: ChEMBL document CHEMBL1137507, “Discovery, synthesis, and structure-activity studies of tetrazole based growth hormone secretagogues” (Bioorg Med Chem Lett, 2007)

How the values were obtained:
[1] = target: T1, Growth hormone secretagogue receptor type 1 (Homo sapiens, UniProt Q92847); test: Displacement of [125I]ghrelin from human GHSR1a after 1 hr
Outline: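 Membranes (0.5 ug) from RAGE-based GHSR1a-expressing cells incubated 1 h with 0.02 nM [125I]ghrelin in 25 mM Hepes pH 7.2, 10 mM MgCl2, 2 mM EGTA, 0.1% BSA across a 12-point compound dose range; filtration over polyethylenimine-coated GFB plates, scintillation counting; four-parameter logistic fit, Ki via Cheng-Prusoff; typically tested on three separate occasions.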

[2] = target: T1, Growth hormone secretagogue receptor type 1; test: Agonist activity at human GHS receptor expressed in H4 glioma cells assessed as intracellular calcium concentration by FLIPR assay; assay type: functional, cell-based
[3] = Oral bioavailability in rat; assay type: ADME, organism-based; conditions: in vivo
[4] = Oral bioavailability in dog; assay type: ADME, organism-based, Canis lupus familiaris; conditions: in vivo
Canis familiaris = test: Effect on GH level in Beagle dog at 10 mg/kg, po; assay type: functional, Canis lupus familiaris
Outline: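 Beagle dogs dosed orally at 10 mg/kg alongside vehicle controls; plasma GH followed to 120 min post-dose, read-out as mean peak GH level in ng/mL.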

[5] = target: Growth hormone secretagogue receptor type 1 (Rattus norvegicus) (UniProt O08725); test: Agonist activity at GHS receptor in intravenously dosed anesthetized Wistar rat after 15 mins; assay type: functional, organism-based
Sequence of Growth hormone secretagogue receptor type 1 (Rattus norvegicus) (O08725 whole entry): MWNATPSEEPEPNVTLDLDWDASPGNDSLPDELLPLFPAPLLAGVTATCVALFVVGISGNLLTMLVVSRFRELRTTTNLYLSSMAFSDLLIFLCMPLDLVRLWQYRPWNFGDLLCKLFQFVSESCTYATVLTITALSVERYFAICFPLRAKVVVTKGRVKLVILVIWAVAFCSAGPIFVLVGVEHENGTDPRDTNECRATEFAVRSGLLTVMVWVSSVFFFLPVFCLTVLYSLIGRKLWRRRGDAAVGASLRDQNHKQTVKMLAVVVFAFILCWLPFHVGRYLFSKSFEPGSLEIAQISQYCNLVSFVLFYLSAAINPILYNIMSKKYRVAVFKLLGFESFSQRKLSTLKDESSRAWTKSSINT

T1 sequence (Q92847 whole entry): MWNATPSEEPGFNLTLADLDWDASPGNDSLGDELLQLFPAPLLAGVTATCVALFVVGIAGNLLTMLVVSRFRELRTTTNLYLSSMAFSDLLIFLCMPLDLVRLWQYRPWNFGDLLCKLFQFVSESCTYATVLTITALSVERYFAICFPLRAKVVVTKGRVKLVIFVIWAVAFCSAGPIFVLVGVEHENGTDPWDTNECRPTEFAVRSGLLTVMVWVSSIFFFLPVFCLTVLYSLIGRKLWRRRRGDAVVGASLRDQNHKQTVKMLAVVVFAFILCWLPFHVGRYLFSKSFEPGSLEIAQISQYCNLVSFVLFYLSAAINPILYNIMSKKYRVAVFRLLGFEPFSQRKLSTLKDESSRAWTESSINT

| SMILES | Ki [1] | EC50 [2] | bioavailability [3] | bioavailability [4] | ED50 [5] | Activity (Canis familiaris) |
| --- | --- | --- | --- | --- | --- | --- |
| CC(C)(N)C(=O)N[C@H](COCc1ccccc1)c1nnnn1CC1CN(S(C)(=O)=O)c2ccccc21 (some centres not stated) | 1590 nM | 147 nM | – | – | – | – |
| CCCCNC(=O)CCn1nnnc1[C@@H](COCc1ccccc1)NC(=O)C(C)(C)N | 2190 nM | 42 nM | – | – | – | – |
| CC(C)(N)C(=O)N[C@H](COCc1ccccc1)c1nnnn1CC#N | 4170 nM | 29 nM | – | – | – | – |
| COC(=O)C(c1ccccc1)n1nnnc1[C@@H](COCc1ccccc1)NC(=O)C(C)(C)N (some centres not stated) | 470 nM | 20 nM | – | – | – | – |
| COC(=O)CCn1nnnc1[C@@H](Cc1c[nH]c2ccccc12)NC(=O)C(C)(C)N | > 5000 nM | 200 nM | – | – | – | – |
| CCCCNC(=O)CCn1nnnc1[C@@H](CCc1ccccc1)NC(=O)C(C)(C)N | 1370 nM | 49 nM | – | – | – | – |
| CC(C)(N)C(=O)N[C@H](COCc1ccccc1)c1nnn(C/C=C/c2ccccc2)n1 | > 5000 nM | 517 nM | – | – | – | – |
| CC(C)(N)C(=O)N[C@H](COCc1ccccc1)c1nnn(Cc2ccccc2)n1 | 4750 nM | 1120 nM | – | – | – | – |
| COC(=O)C(c1ccccc1)n1nnc([C@@H](COCc2ccccc2)NC(=O)C(C)(C)N)n1 (some centres not stated) | > 5000 nM | 3170 nM | – | – | – | – |
| CC(C)(N)C(=O)N[C@H](COCc1ccccc1)c1nnn(CC2Cc3ccccc3N2S(C)(=O)=O)n1 (some centres not stated) | > 5000 nM | 546 nM | – | – | – | – |
| CC(C)(N)C(=O)N[C@H](COCc1ccccc1)c1nnn(CCCCC#N)n1 | > 5000 nM | 1860 nM | – | – | – | – |
| CN(c1ccccc1CCCn1nnc([C@@H](COCc2ccccc2)NC(=O)C(C)(C)N)n1)S(C)(=O)=O | 2390 nM | 107 nM | – | – | – | – |
| CC(C)(N)C(=O)N[C@H](COCc1ccccc1)c1nnnn1C/C=C/c1ccccc1 | 190 nM | 12 nM | – | – | 0.0264 µmol/kg | – |
| CC(C)(N)C(=O)N[C@H](COCc1ccccc1)c1nnnn1CCc1ccccc1NS(C)(=O)=O | 2200 nM | 67 nM | – | – | – | – |
| CC(C)(N)C(=O)N[C@H](COCc1ccccc1)c1nnnn1CCCCCNC(=O)OCc1ccccc1 | 320 nM | 10 nM | – | – | – | – |
| CC(C)(N)C(=O)N[C@H](COCc1ccccc1)c1nnnn1Cc1ccccc1 | 1900 nM | 99 nM | – | – | – | – |

Second part, led by results:

| Ki [1] | EC50 [2] | bioavailability [3] | bioavailability [4] | ED50 [5] | SMILES | Activity (Canis familiaris) |
| --- | --- | --- | --- | --- | --- | --- |
| > 5000 nM | 986 nM | – | – | – | CC(C)(N)C(=O)N[C@H](COCc1ccccc1)c1nnn(Cc2ccc(NS(C)(=O)=O)cc2)n1 | – |
| 1270 nM | 150 nM | – | – | – | CC(C)(N)C(=O)N[C@H](COCc1ccccc1)c1nnn(CCc2cc3ccccc3n2S(C)(=O)=O)n1 | – |
| 2940 nM | 30 nM | 56% | 76% | 0.0085 µmol/kg | CC(C)(N)C(=O)N[C@H](COCc1ccccc1)c1nnnn1CCC#N | 30 ng/mL |
| 3380 nM | 43 nM | – | – | – | COC(=O)CCn1nnnc1[C@@H](COCc1ccccc1)NC(=O)C(C)(C)N | – |
| 970 nM | 4 nM | – | – | > 0.0174 µmol/kg | CC(C)(N)C(=O)N[C@H](COCc1ccccc1)c1nnnn1CCc1cc2ccccc2n1S(C)(=O)=O | – |
| > 5000 nM | 116 nM | – | – | – | CC(C)(N)C(=O)N[C@H](COCc1ccccc1)c1nnnn1Cc1cccc(NS(C)(=O)=O)c1 | – |
| 820 nM | 59 nM | – | – | – | CC(C)(N)C(=O)N[C@H](COCc1ccccc1)c1nnnn1CCC(=O)NCCCc1ccccc1 | – |
| 2660 nM | 4110 nM | – | – | – | CC(C)(N)C(=O)N[C@H](COCc1ccccc1)c1nnn(CCc2ccccc2NS(C)(=O)=O)n1 | – |
| 3120 nM | 35 nM | – | – | – | CC(C)(N)C(=O)N[C@H](COCc1ccccc1)c1nnnn1CCCCC#N | – |
| 5000 nM | 347 nM | – | – | – | CC(C)(N)C(=O)N[C@H](COCc1ccccc1)c1nnnn1CCc1nnn[nH]1 | – |
| 4450 nM | 390 nM | – | – | – | CC(C)(N)C(=O)N[C@H](COCc1ccccc1)c1nnnn1Cc1ccccc1NS(C)(=O)=O | – |
| 1070 nM | 51 nM | – | – | – | CC(C)(N)C(=O)N[C@H](COCc1ccccc1)c1nnnn1CCC(=O)NCc1ccccc1 | – |
| > 5000 nM | 259 nM | – | – | – | CC(C)(N)C(=O)N[C@H](COCc1ccccc1)c1nnnn1Cc1ccc(NS(C)(=O)=O)cc1 | – |
| 200 nM | 17 nM | – | – | – | CC(C)(N)C(=O)N[C@H](COCc1ccccc1)c1nnnn1CCCc1ccccc1 | – |
| > 5000 nM | 75 nM | – | – | – | CC(C)(N)C(=O)N[C@H](COCc1ccccc1)c1nnnn1CCCCCNS(C)(=O)=O | – |
| 780 nM | 27 nM | – | – | – | CC(C)(N)C(=O)N[C@H](COCc1ccccc1)c1nnnn1CCC(=O)NCCc1ccccc1 | – |
| 1720 nM | 14 nM | – | – | – | CN(c1ccccc1CCCn1nnnc1[C@@H](COCc1ccccc1)NC(=O)C(C)(C)N)S(C)(=O)=O | – |
| 1780 nM | 30 nM | – | – | – | CCCCNC(=O)CCCn1nnnc1[C@@H](COCc1ccccc1)NC(=O)C(C)(C)N | – |
| 2380 nM | 55 nM | – | – | – | COC(=O)CCCn1nnnc1[C@@H](COCc1ccccc1)NC(=O)C(C)(C)N | – |
| > 5000 nM | 426 nM | – | – | – | CC(C)(N)C(=O)N[C@H](COCc1ccccc1)c1nnn(Cc2ccccc2NS(C)(=O)=O)n1 | – |
| > 5000 nM | 868 nM | – | – | – | CC(C)(N)C(=O)N[C@H](COCc1ccccc1)c1nnn(Cc2cccc(NS(C)(=O)=O)c2)n1 | – |
| > 5000 nM | 1520 nM | – | – | – | CC(C)(N)C(=O)N[C@H](COCc1ccccc1)c1nnn(CC#N)n1 | – |
